Source: ChEMBL document CHEMBL3739264, “Synthesis and bio-evaluation of novel quinolino-stilbene derivatives as potential anticancer agents” (Bioorg Med Chem, 2015)
Calls of active or inactive are those of the source. No cut-off for these calls is given here.

What was measured:
MDA-MB-231 = test: Antiproliferative activity against human MDA-MB-231 cells after 72 hrs by SRB assay; format: functional, cell-based; conditions: MDA-MB-231, 72 h
In short: (§1)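 Cells seeded at 4,000-5,000/well for 16 h, then exposed 72 h to serial dilutions of compound in DMSO; sham DMSO as 100% and TCA-treated wells as 0%. Fixed in 10% TCA at 4°C for 1 h, stained with 0.4% SRB for 30 min, dye solubilised in 10 mmol Tris pH 10.5, read at 540 nm. IC50 from sigmoidal dose-response curves; two biological replicates, four technical each.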

MDA-MB-468 [1] = test: Antiproliferative activity against human MDA-MB-468 cells after 72 hrs by SRB assay; format: functional, cell-based; conditions: MDA-MB-468, 72 h; in short: as §1
HeLa = test: Antiproliferative activity against human HeLa cells after 72 hrs by SRB assay; format: functional, cell-based; in short: as §1
[2] = Antiproliferative activity against human 184B5 cells after 72 hrs by SRB assay; format: cell-based; conditions: 184B5, 72 h; in short: as §1
MCF7 = test: Antiproliferative activity against human MCF7 cells after 72 hrs by SRB assay; format: functional, cell-based; conditions: MCF7, 72 h
In short: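 Cells seeded at 4,000-5,000/well for 16 h, then exposed 72 h to serial dilutions of compound in DMSO; sham DMSO as 100% and TCA-treated wells as 0%. IC50 from sigmoidal dose-response curves; two biological replicates, four technical each.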

Tubulin (Homo sapiens) = Tubulin (Homo sapiens) (UniProt P68371+Q9H4B7+P0DPH7+P68366+Q13509+Q71U36+P04350+Q3ZCM7+P07437+P68363+Q9BQE3+Q6PEY2+Q13885+Q9BVA1+Q9BUF5); conditions: 5 uM
MDA-MB-468 [3] = test: Cell cycle arrest in human MDA-MB-468 cells assessed as accumulation at S phase at 1 uM after 12 hrs by flow cytometry analysis relative to control; format: functional
In short: (§2)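 Cells seeded overnight at about 1 × 10^6 per plate, treated next morning, and harvested at set times. Fixed in 75% ethanol at -20°C for 12-24 h, then stained 1 h in PBS with 0.3% NP-40, 100 µg/ml RNase A and 100 µg/ml propidium iodide. Phase distribution read from DNA content by flow cytometry against sham-treated cells.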

MDA-MB-468 [4] = test: Cell cycle arrest in human MDA-MB-468 cells assessed as accumulation at G0-G1 phase at 1 uM after 48 hrs by flow cytometry analysis relative to control; format: functional; in short: as §2
MDA-MB-468 [5] = test: Cell cycle arrest in human MDA-MB-468 cells assessed as accumulation at G0-G1 phase at 1 uM after 12 hrs by flow cytometry analysis relative to control; format: functional; in short: as §2
MDA-MB-468 [6] = test: Cell cycle arrest in human MDA-MB-468 cells assessed as accumulation at sub-G1 phase at 1 uM after 72 hrs by flow cytometry analysis relative to control; format: functional; in short: as §2
MDA-MB-468 [7] = test: Cell cycle arrest in human MDA-MB-468 cells assessed as accumulation at S phase at 1 uM after 48 hrs by flow cytometry analysis relative to control; format: functional; in short: as §2
MDA-MB-468 [8] = test: Cell cycle arrest in human MDA-MB-468 cells assessed as accumulation at G2/M phase at 1 uM after 24 hrs by flow cytometry analysis relative to control; format: functional; in short: as §2
MDA-MB-468 [9] = test: Cell cycle arrest in human MDA-MB-468 cells assessed as accumulation at sub-G1 phase at 1 uM after 48 hrs by flow cytometry analysis relative to control; format: functional; in short: as §2
MDA-MB-468 [10] = test: Cell cycle arrest in human MDA-MB-468 cells assessed as accumulation at G0-G1 phase at 1 uM after 24 hrs by flow cytometry analysis relative to control; format: functional; in short: as §2
MDA-MB-468 [11] = test: Induction of DNA damage in human MDA-MB-468 cells at 1 uM after 24 hrs by immunostaining; format: functional, cell-based
In short: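 γH2A.X (phospho-Ser139) immunostaining, with HeLa at 6 µM for 24 or 48 h and MDA-MB468 at 1 µM. Cells on coverslips fixed and permeabilized in ice-cold methanol at -20°C. Blocked in 1% FBS, primary antibody 1:200 overnight at 4°C, then fluorophore-conjugated secondary 1 h. DNA counterstained with DRAQ5.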

MDA-MB-468 [12] = test: Cell cycle arrest in human MDA-MB-468 cells assessed as accumulation at G2/M phase at 1 uM after 12 hrs by flow cytometry analysis relative to control; format: functional; in short: as §2
MDA-MB-468 [13] = test: Cell cycle arrest in human MDA-MB-468 cells assessed as accumulation at sub-G1 phase at 1 uM after 24 hrs by flow cytometry analysis relative to control; format: functional; in short: as §2
MDA-MB-468 [14] = test: Cell cycle arrest in human MDA-MB-468 cells assessed as accumulation at S phase at 1 uM after 72 hrs by flow cytometry analysis relative to control; format: functional; in short: as §2
MDA-MB-468 [15] = test: Cell cycle arrest in human MDA-MB-468 cells assessed as accumulation at G2/M phase at 1 uM after 72 hrs by flow cytometry analysis relative to control; format: functional; in short: as §2
MDA-MB-468 [16] = test: Cell cycle arrest in human MDA-MB-468 cells assessed as accumulation at G0-G1 phase at 1 uM after 72 hrs by flow cytometry analysis relative to control; format: functional; in short: as §2
MDA-MB-468 [17] = test: Cell cycle arrest in human MDA-MB-468 cells assessed as accumulation at S phase at 1 uM after 24 hrs by flow cytometry analysis relative to control; format: functional; in short: as §2
MDA-MB-468 [18] = test: Cell cycle arrest in human MDA-MB-468 cells assessed as accumulation at G2/M phase at 1 uM after 48 hrs by flow cytometry analysis relative to control; format: functional; in short: as §2
MDA-MB-468 [19] = test: Cell cycle arrest in human MDA-MB-468 cells assessed as accumulation at sub-G1 phase at 1 uM after 12 hrs by flow cytometry analysis relative to control; format: functional; in short: as §2

SMILES	IC50 (MDA-MB-231) [µM]	IC50 (MDA-MB-468 [1]) [µM]	IC50 (HeLa) [µM]	IC50 (MCF7) [µM]	IC50 [2] [µM]	further results
FC(F)(F)c1cccc(/C=C/c2cc3ccccc3nc2Cl)c1	45	24	20.3	24.4	24.7	–
Fc1ccc(/C=C\c2cc3ccc(Cl)cc3nc2Cl)cc1	42.6	10.9	38.6	16.9	26.9	–
CCN(CC)CCCC(C)Nc1ccnc2cc(Cl)ccc12 (stereo not drawn) [CHLOROQUINE]	36.5	19.9	30	–	63.1	–
FC(F)(F)c1cc(/C=C\c2cc3ccc(Cl)cc3nc2Cl)cc(C(F)(F)F)c1	> 50	> 50	41.4	41.7	43	–
COC(=O)Nc1nc2cc(C(=O)c3cccs3)ccc2[nH]1	–	–	–	–	–	inhibition (Tubulin (Homo sapiens)): Active
COc1ccc2nc(Cl)c(/C=C\c3ccc(C(F)(F)F)cc3)cc2c1	22.8	22.7	16.2	12.4	40	–
COc1ccc2nc(Cl)c(/C=C\c3ccc(C(F)(F)F)cc3C(F)(F)F)cc2c1	> 50	> 50	> 50	> 50	> 50	–
FC(F)(F)c1cccc(/C=C\c2cc3cc4c(cc3nc2Cl)OCO4)c1	26	> 50	20.1	18.9	17	–
CC[C@@]1(O)C(=O)OCc2c1cc1n(c2=O)Cc2cc3ccccc3nc2-1 [CAMPTOTHECIN]	0.00577	0.0148	0.00613	–	0.00496	–
COc1ccc2nc(Cl)c(/C=C/c3ccc(C(F)(F)F)cc3)cc2c1	48.8	> 50	> 50	47	33.5	–
Fc1ccc(/C=C/c2cc3ccccc3nc2Cl)cc1	> 50	0.12	> 50	15.1	38.5	Activity (MDA-MB-468 [3]): 34.5%; Activity (MDA-MB-468 [4]): 21.8%; Activity (MDA-MB-468 [5]): 37%; Activity (MDA-MB-468 [6]): 65%; Activity (MDA-MB-468 [7]): 22%; Activity (MDA-MB-468 [8]): 20.2%; Activity (MDA-MB-468 [9]): 40.6%; Activity (MDA-MB-468 [10]): 23.1%; Activity (MDA-MB-468 [11]): Active; Activity (MDA-MB-468 [12]): 21.9%; Activity (MDA-MB-468 [13]): 13.7%; Activity (MDA-MB-468 [14]): 11.4%; Activity (MDA-MB-468 [15]): 6.7%; Activity (MDA-MB-468 [16]): 16.1%; Activity (MDA-MB-468 [17]): 41.7%; Activity (MDA-MB-468 [18]): 15%; Activity (MDA-MB-468 [19]): 5%
FC(F)(F)c1ccc(/C=C\c2cc3ccccc3nc2Cl)c(C(F)(F)F)c1	41.8	–	35.9	10.5	–	–
Fc1ccc(/C=C\c2cc3ccccc3nc2Cl)cc1	24	5.29	24.9	20.3	35.7	–
FC(F)(F)c1cc(/C=C\c2cc3cc4c(cc3nc2Cl)OCO4)cc(C(F)(F)F)c1	> 50	> 50	> 50	> 50	> 50	–

Second part, led by results:

IC50 (MDA-MB-231) [µM]	IC50 (MDA-MB-468 [1]) [µM]	IC50 (HeLa) [µM]	IC50 (MCF7) [µM]	SMILES	IC50 [2] [µM]	further results
5.36	7.38	4.22	4.26	FC(F)(F)c1ccc(/C=C\c2cc3ccccc3nc2Cl)cc1	7.94	–
13.6	16.1	12.6	6.45	FC(F)(F)c1ccc(/C=C\c2cc3ccc(Cl)cc3nc2Cl)cc1	26.4	–
10.1	10.5	6.78	7.46	FC(F)(F)c1cc(/C=C\c2cc3ccccc3nc2Cl)cc(C(F)(F)F)c1	13.7	–
2.77	4.98	2.6	4.47	COc1ccc2nc(Cl)c(/C=C\c3ccccc3C(F)(F)F)cc2c1	5.31	–
11	14.8	> 50	14.1	COc1ccc2nc(Cl)c(/C=C/c3ccc(F)cc3)cc2c1	9.74	–
0.00256	0.00387	0.00229	–	CC(=O)O[C@H]1C(=O)[C@@]2(C)[C@H]([C@H](OC(=O)c3ccccc3)[C@]3(O)C[C@H](OC(=O)[C@H](O)[C@@H](NC(=O)c4ccccc4)c4ccccc4)C(C)=C1C3(C)C)[C@]1(OC(C)=O)CO[C@@H]1C[C@@H]2O [PACLITAXEL]	0.00232	–
3.28	3.91	3.03	2.78	COc1ccc2nc(Cl)c(/C=C\c3cccc(C(F)(F)F)c3)cc2c1	5.58	–
11.4	15.2	9.67	8.97	COc1ccc2nc(Cl)c(/C=C\c3ccc(F)cc3)cc2c1	19.2	–
4.47	5.79	4.14	4.7	COc1ccc2nc(Cl)c(/C=C\c3cc(C(F)(F)F)cc(C(F)(F)F)c3)cc2c1	7.97	–
